Measured values published in ChEMBL document CHEMBL3822354, “Synthesis and evaluation of 2-pyridinylpyrimidines as inhibitors of HIV-1 structural protein assembly” (Bioorg Med Chem Lett, 2016).
Converted amounts (≈) assume the structure as drawn.

Tests used:
[1] = Solubility of compound in PBS by UV spectral analysis; format: physicochemical
[2] = molecular target: Structural capsid protein (Human immunodeficiency virus 1, UniProt Q76129); test: Inhibition of CAI-biotin peptide binding to GST-tagged HIV1 capsid C-terminal domain by alphascreen assay
Outline: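 Competitive AlphaScreen assay: test compound competes with CAI-biotin peptide for binding to GST-CA. IC50 is the compound concentration that lowers the AlphaScreen signal by 50%.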

[3] = system: Human immunodeficiency virus 1; test: Antiviral activity against HIV1 NL4-3 infected in human MT4 cells assessed as inhibition of viral replication after 3 days by luciferase reporter gene assay; format: functional, organism-based; details: Human immunodeficiency virus 1, NL4-3, MT4, 72 h
Outline: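 Two-fold serial dilutions of compound were added to MT-4 cells infected with HIV-1 NL4-3 carrying a Renilla luciferase reporter. Replication was read as luciferase activity after 3 days. EC50 is the concentration inhibiting replication by 50%.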

[4] = Cytotoxicity against human MT4 cells after 72 hrs by XTT assay; format: cell-based
Outline: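 The XTT read-out was run in parallel with the MT-4 infectivity assay, with two-fold serial compound dilutions on MT-4 cells.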

Chain of Structural capsid protein (Q76129 whole entry, the tested form may be a part): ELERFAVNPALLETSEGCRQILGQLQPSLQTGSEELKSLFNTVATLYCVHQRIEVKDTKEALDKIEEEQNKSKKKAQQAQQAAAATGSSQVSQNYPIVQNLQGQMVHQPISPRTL

Compound	solubility [1] [µM]	IC50 [2] [µM]	EC50 [3] [µM]	CC50 at 72 h [4] [µM]
CCOC(=O)c1cccc(Nc2ccnc(-c3ccncc3)n2)c1	46 (≈ 14.7 µg/mL)	> 100	–	–
O=C(NCCF)c1ccc(Nc2ccnc(-c3cccnc3)n2)cc1F	84 (≈ 29.8 µg/mL)	43	–	–
Cc1cc(Nc2ccc(C(=O)N3CCN(c4ccc(F)cc4)CC3)cc2)nc(-c2cccnc2)n1	42 (≈ 19.7 µg/mL)	20	–	–
CCOC(=O)c1ccc(Nc2ccnc(-c3cccnc3)n2)cc1	61 (≈ 19.5 µg/mL)	19	–	–
Cc1cc(Nc2ccc(C(=O)NCCF)c(F)c2)nc(-c2ccncc2)n1	9 (≈ 3.32 µg/mL)	> 100	–	–
CC(=O)c1ccc(Nc2cc(C)nc(-c3cccnc3)n2)cc1F	32 (≈ 10.3 µg/mL)	25	–	–
Cc1cc(Nc2ccc(C(=O)NCCF)cc2F)nc(-c2cccnc2)n1	50 (≈ 18.5 µg/mL)	15	> 100	> 100
Cc1cc(Nc2cc(F)c(F)c(F)c2)nc(-c2cccnc2)n1	73 (≈ 23.1 µg/mL)	22	–	–
O=C(NCCF)c1ccc(Nc2ccnc(-c3ccncc3)n2)cc1	97 (≈ 32.7 µg/mL)	> 100	–	–
O=C(NCCF)c1ccc(Nc2ccnc(-c3cccnc3)n2)c(F)c1	96 (≈ 34.1 µg/mL)	73	–	–
CCOC(=O)c1ccc(Nc2ccnc(-c3ccncc3)n2)cc1	52 (≈ 16.7 µg/mL)	28	–	–
CCOC(=O)c1cccc(Nc2ccnc(-c3cccnc3)n2)c1	92 (≈ 29.5 µg/mL)	21	–	–
CC(=O)c1cccc(Nc2cc(C)nc(-c3ccncc3)n2)c1	29 (≈ 8.83 µg/mL)	> 100	–	–
Cc1cc(Nc2ccc(C(=O)N3CCN(C(=O)C4CCCO4)CC3)cc2)nc(-c2cccnc2)n1 (configuration not stated)	99 (≈ 46.8 µg/mL)	54	–	–
CC(=O)c1cc(Nc2cc(C)nc(-c3cccnc3)n2)ccc1F	40 (≈ 12.9 µg/mL)	9	> 100	> 100
Cc1cc(Nc2ccc(C(=O)NCCF)cc2)nc(-c2cccnc2)n1	99 (≈ 34.8 µg/mL)	8	25	44
CCOC(=O)c1ccc(Nc2cc(C)nc(-c3cccnc3)n2)cc1	71 (≈ 23.7 µg/mL)	21	–	–
Fc1ccc(Nc2ccnc(-c3cccnc3)n2)cc1F	67 (≈ 19 µg/mL)	38	–	–

Compound	solubility [1] [µM]	IC50 [2] [µM]	EC50 [3] [µM]	CC50 at 72 h [4] [µM]
CC(=O)c1cc(Nc2cc(C)nc(-c3ccncc3)n2)ccc1F	23 (≈ 7.41 µg/mL)	83	–	–
O=C(NCCF)c1cc(Nc2ccnc(-c3cccnc3)n2)ccc1F	97 (≈ 34.5 µg/mL)	68	–	–
CCOC(=O)c1ccccc1Nc1ccnc(-c2cccnc2)n1	94 (≈ 30.1 µg/mL)	> 100	–	–
Cc1cc(Nc2ccc(C(=O)NCCF)c(F)c2)nc(-c2cccnc2)n1	98 (≈ 36.2 µg/mL)	3	20	35
Cc1cc(Nc2ccc(C(=O)NCCF)cc2)nc(-c2ccncc2)n1	40 (≈ 14.1 µg/mL)	> 100	–	–
Cc1cc(Nc2cc(C(=O)NCCF)ccc2F)nc(-c2cccnc2)n1	98 (≈ 36.2 µg/mL)	52	–	–
CC(=O)c1ccc(F)c(Nc2cc(C)nc(-c3cccnc3)n2)c1	58 (≈ 18.7 µg/mL)	> 100	–	–
CC(=O)c1ccc(Nc2cc(C)nc(-c3cccnc3)n2)cc1	94 (≈ 28.6 µg/mL)	12	50	77
Fc1ccc(Nc2ccnc(-c3ccncc3)n2)cc1F	42 (≈ 11.9 µg/mL)	81	–	–
CC(=O)c1ccc(Nc2ccnc(-c3ccncc3)n2)cc1	37 (≈ 10.7 µg/mL)	> 100	–	–
CCOC(=O)c1ccc(Nc2ccnc(-c3cccnc3)n2)c(F)c1	53 (≈ 17.9 µg/mL)	30	–	–
CC(=O)c1ccc(Nc2ccnc(-c3cccnc3)n2)cc1	98 (≈ 28.5 µg/mL)	53	–	–
O=C(NCCF)c1ccc(Nc2ccnc(-c3cccnc3)n2)cc1	99 (≈ 33.4 µg/mL)	34	–	–
CC(=O)c1ccc(Nc2cc(C)nc(-c3ccncc3)n2)cc1	6 (≈ 1.83 µg/mL)	54	–	–
CCOC(=O)c1ccc(Nc2cc(C)nc(-c3ccncc3)n2)cc1	4 (≈ 1.34 µg/mL)	36	–	–
CC(=O)c1cccc(Nc2ccnc(-c3cccnc3)n2)c1	97 (≈ 28.2 µg/mL)	39	–	–
CC(=O)c1cccc(Nc2cc(C)nc(-c3cccnc3)n2)c1	95 (≈ 28.9 µg/mL)	10	23	64
